The values below come from ChEMBL document CHEMBL1134467, “Novel, nonpeptidic cyanamides as potent and reversible inhibitors of human cathepsins K and L” (J Med Chem, 2001).

The structures appear in SMILES notation.

The target of series [1] is T1, Cathepsin K (Homo sapiens) (UniProt P43235).
T1 sequence (whole entry): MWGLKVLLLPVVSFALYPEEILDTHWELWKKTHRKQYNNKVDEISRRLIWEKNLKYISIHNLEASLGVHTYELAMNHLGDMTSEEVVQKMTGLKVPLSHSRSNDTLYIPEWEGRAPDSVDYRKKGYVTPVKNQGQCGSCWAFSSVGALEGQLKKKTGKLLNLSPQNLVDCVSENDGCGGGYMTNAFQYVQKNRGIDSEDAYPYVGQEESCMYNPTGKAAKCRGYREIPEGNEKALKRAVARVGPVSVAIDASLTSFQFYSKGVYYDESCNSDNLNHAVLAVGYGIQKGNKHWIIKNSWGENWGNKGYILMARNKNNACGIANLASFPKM
Briefly: Pre-steady-state kinetic parameter for inhibition of human cathepsin K. A digest of the protocol:
(§1)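 Slow-binding kinetics with cathepsin K (0.1 nM final, added to start the reaction) in 50 mM MES pH 5.5, 2.5 mM DTT, 2.5 mM EDTA, 10% DMSO, room temperature, stirred 1 mL cells. Z-Phe-Arg-AMC at 10-fold below Km (Km 30 μM), fluorescence ex 355/em 460 nm. Progress curves fitted for kobs; Ki, kon, koff averaged over at least three inhibitor concentrations.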

The target of series [2] is T2, Cathepsin K (Homo sapiens, UniProt P43235).
T2 sequence (P43235 whole entry): T1 sequence (whole entry)
Briefly: Inhibition of Cathepsin K at pH 7. A digest of the protocol: (§2)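 Recombinant human cathepsin K IC50 without glutathione at pH 5.5 or 7.0. Compound preincubated 30 min with enzyme, then 25 μM Z-Phe-Arg-pNA added. Activity read as OD increase at 405 nm. Percent inhibition set against a vehicle control. IC50 from a four-parameter logistic fit.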

In series [3] the target is T2, Cathepsin K. Briefly: Inhibition of Cathepsin K at pH 5.5. A digest of the protocol:
as §2

The target of series [4] is T2, Cathepsin K. In words: Effect of 10 mM of GSH on the inhibitory activity of compound against Cathepsin K, at pH 5.5. A digest of the protocol: (§3)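 Recombinant human cathepsin K IC50 with 10 mM glutathione at pH 5.5 or pH 7.0. Compounds preincubated 30 min with GSH before enzyme addition, then 30 min with enzyme before 25 μM Z-Phe-Arg-pNA. Activity read as OD increase at 405 nm. IC50 fitted to a four-parameter logistic model.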

The target in series [5] is T2, Cathepsin K. In words: Inhibitory constant against human cathepsin K. A digest of the protocol:
as §1

The target of series [6] is T2, Cathepsin K. In words: Inhibitory activity tested against Human Cathepsin K using Z-Phe-Arg-pNA as substrate.
The target of series [7] is Cathepsin B (Homo sapiens, UniProt P07858). Briefly: Inhibitory activity tested against Human Cathepsin B using Z-Phe-Arg-pNA as substrate.
In series [8] the target is Procathepsin L (Homo sapiens, UniProt P07711). Briefly: Inhibitory activity tested against Human Cathepsin L using Z-Phe-Arg-pNA as substrate.
Chain of Procathepsin L (P07711 whole entry): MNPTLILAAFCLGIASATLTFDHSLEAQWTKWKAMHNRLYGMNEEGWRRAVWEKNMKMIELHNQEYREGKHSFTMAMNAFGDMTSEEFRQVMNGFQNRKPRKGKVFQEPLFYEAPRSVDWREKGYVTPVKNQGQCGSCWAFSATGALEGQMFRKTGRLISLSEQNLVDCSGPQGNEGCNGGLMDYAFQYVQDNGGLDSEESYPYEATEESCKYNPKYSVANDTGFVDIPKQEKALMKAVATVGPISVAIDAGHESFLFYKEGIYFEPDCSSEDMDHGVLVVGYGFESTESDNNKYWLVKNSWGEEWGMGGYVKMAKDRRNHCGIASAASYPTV
In series [9] the target is T2, Cathepsin K. In words: Effect of 10 mM of GSH on the inhibitory activity against Cathepsin K, at pH 7. A digest of the protocol: as §3
The target in series [10] is T2, Cathepsin K. In words: Inhibitory activity tested against Human Cathepsin K […] using gelatinase assay. An outline of the steps:
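Recombinant human cathepsin K gelatinase activity on DQ gelatin, 0.25 mg/mL final. Run in 50 mM MES pH 5.5 with 2.5 mM DTT, 2.5 mM EDTA and 10% DMSO, enzyme 2–4 nM, 30 min compound preincubation. Fluorescein release read at ex 495/em 515 nm. IC50 from a four-parameter logistic fit.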

Series [11] is described as follows: Half life period in rat after (iv) administration. The class given is ADME, organism-based. To be noted: in vivo. An outline of the steps: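 Rats dosed intravenously in PEG-200/water (3:2), dosing volume 1 mL/kg; half-life derived from mean plasma levels.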
For series [12], the target named is T3, Papain (Carica papaya, UniProt P00784).
T3 sequence (P00784 whole entry): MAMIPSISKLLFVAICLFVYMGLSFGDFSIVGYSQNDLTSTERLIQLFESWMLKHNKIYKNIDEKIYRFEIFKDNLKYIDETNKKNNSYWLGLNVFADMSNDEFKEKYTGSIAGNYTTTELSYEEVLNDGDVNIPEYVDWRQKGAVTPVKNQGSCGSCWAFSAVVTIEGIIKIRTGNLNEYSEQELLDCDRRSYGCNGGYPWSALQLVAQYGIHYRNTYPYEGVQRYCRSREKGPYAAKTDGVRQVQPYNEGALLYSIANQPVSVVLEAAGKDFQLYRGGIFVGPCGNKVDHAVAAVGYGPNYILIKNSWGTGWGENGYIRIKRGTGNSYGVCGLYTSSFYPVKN
In words: Inhibitory activity tested against papain at a pH 5.5.

The nature of series [13]: Bioavailability after oral administration of 20 mg/kg in rat. The format is ADME, organism-based. Particulars: in vivo. An outline of the steps: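 Rats dosed orally at 20 mg/kg as a 1% methocel suspension, dosing volume 10 mL/kg; plasma levels followed over time and oral bioavailability derived.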

Consider `N#CN1Cc2cc3ccccc3nc2C1`, for which the k off in [1] amounted to 0.0025 s⁻¹. In series [1], this molecule had a k on of 6590 M⁻¹ s⁻¹. Moreover, the IC50 (as a rule, the concentration needed to halve the response being measured) worked out at 280 nM in [2]; 340 nM in series [3]; 360 nM in series [4]; 370 nM in [5]; 370 nM in series [6]; 2300 nM in series [7]. The IC50 in series [8] amounted to 450 nM; in [9] it was 11400 nM; in series [10] it was 360 nM. In addition, in series [5], the affinity, expressed as Ki, was 380 nM.

As to `N#CN1CCCC1CNS(=O)(=O)c1ccccc1` (stereo not given), the half-inhibitory concentration (IC50) in [6] turned out to be 12100 nM; in series [8] it was 11500 nM.

Consider `N#CN1CC(CNC(=O)c2ccccc2)C1`, for which the IC50 stood at 70 nM in series [6], 250 nM in series [7] and 650 nM in series [8].

In the case of `N#CN1CCC1`, the 50% inhibitory concentration (IC50) in series [2] stood at 880 nM; in series [3], 450 nM; in series [4], 480 nM; in series [6] it was 100 nM; in [7] it was 2000 nM; in [8] it was 430 nM. The same molecule yielded an IC50 in series [9] of more than 100000 nM.

Take `N#CN1CC(OCC2CCCCC2)C1`: the concentration for half-maximal inhibition (IC50) in [6] stood at 20 nM; in [7], 500 nM; in series [8], 100 nM.

On to `N#CN1CCC(NC(=O)OCc2ccccc2)C1` (stereo not given), for which the k off in series [1] came out at 0.0056 s⁻¹. Further, the k on in [1] was 67300 M⁻¹ s⁻¹. For the same molecule, the half-maximal inhibitory concentration (IC50) in [2] was determined as 50 nM; in series [3], 60 nM; in series [4], 90 nM; in series [5], 40 nM; in [6] it was 40 nM; in series [7], 200 nM. In addition, the IC50 amounted to 54 nM in series [8], 150 nM in series [9] and 20 nM in series [10]. Moreover, the inhibition constant (Ki) (commonly a measure of affinity in units of concentration, obtained from inhibition or displacement) in series [5] came out at 140 nM.

Take `N#CN1CCC(CNS(=O)(=O)c2ccccc2)C1` (stereo not given): the IC50 in series [6] turned out to be 200 nM; in series [7] it was 1500 nM; in [8], 350 nM.

As for `N#CN1CCC(NC(=O)c2ccccc2)C1` (stereo not given), the values for the IC50 in [6], in [7] and in series [8] were 370 nM, 4200 nM and 1750 nM, respectively.

Take `N#CN1CCC(NC(=O)c2ccc(-c3ccccc3)cc2)C1` (stereo not given): the concentration for half-maximal inhibition (IC50) worked out at 290 nM in series [6], 300 nM in [7] and 850 nM in [8].

For `N#CN1CCC(NS(=O)(=O)c2ccccc2)C1` (stereo not given), the half-life (as a rule, the time needed for the level to fall by half in the phase considered) in [11] was 2 h. The k off in series [1] amounted to 0.0019 s⁻¹. The same molecule gave a k on in series [1] of 19900 M⁻¹ s⁻¹. Besides, the IC50 in series [12] came to 230 nM; in series [5] it was 81 nM; in [6], 50 nM; in series [7], 1400 nM; in series [8], 80 nM; in [10], 18 nM. The same molecule gave a Ki in [5] of 90 nM. In series [13], the bioavailability (usually the share of a dose that reaches the circulation, judged against a reference dose that is usually intravenous) came to 38%.

With `N#CN1CC(OCc2ccccc2)C1`, the figures for the IC50 in series [6], in series [7] and in series [8] were 40 nM, 500 nM and 100 nM, respectively.

Turning to `CCN(C#N)CC`, the IC50 in series [6], in [7] and in series [8] was more than 100000 nM in each case.

Regarding `N#CN1CC(CNC(=O)C2CCCCC2)C1`, the IC50 in [2] was 38 nM; in series [3], 16 nM; in series [4], 27 nM; in [9], more than 100000 nM; in [10], 10 nM.

With `N#CN1CCCC1` [CYANO-PYRROLIDINE], the half-maximal inhibitory concentration (IC50) in series [2] was 2300 nM; in series [3], 1630 nM; in [4], 1500 nM; in series [6] it was 1000 nM; in series [7] it was 15000 nM; in series [8], 4000 nM. This molecule also had a half-inhibitory concentration (IC50) in series [9] of 3400 nM.

As to `N#CN1CCC(COCc2ccccc2)C1` (stereo not given), the results for the IC50 in [6], in series [7] and in series [8] were 100 nM, 1100 nM and 150 nM, respectively.

For the molecule `N#CN1CCCC1CNC(=O)c1ccccc1` (stereo not given), the IC50 came out at 13700 nM in series [6], 75000 nM in series [7] and 23000 nM in series [8].

For the molecule `N#CN1CC(CNS(=O)(=O)c2ccccc2)C1`, the k off in [1] came out at 0.0028 s⁻¹. This molecule displayed a k on in [1] of 141000 M⁻¹ s⁻¹. For the same molecule, the 50% inhibitory concentration (IC50) in [5] is 17 nM; in [6] it was 20 nM; in [7], 300 nM; in series [8] it was 50 nM. The molecule further returned an inhibition constant (Ki) in series [5] of 20 nM.
